hiPSC survival – enhancers of single-cell hiPSC survival, primary screen, ATPlite luminescence; 100% = ROCK inhibitor wells, 0% = DMSO; survival enhancement, % at 20 µM; 360,000 tested, 0.044% active; in the data active = survival enhancement above about 18%;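 also: cells exposed to compounds for 16 hours before the ATP read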
Jurkat NFkB inh – inhibitors of induced NF-kB luciferase reporter, primary screen, TCR NF-kB activation inhibitor project, cell-based, luminescence, uHTS; Jurkat, PMA/ionomycin-induced NF-kB luciferase reporter; inhibition, % at 4 µM; 330,000 tested, 0.53% active; AID 435003, 2010; in the data active = inhibition above about 50%
Lipid droplet – inhibitors of hepatocyte lipid droplet formation, primary screen, imaging, high-throughput imaging, BODIPY stain; AID 1656, 2009; inhibition, % at 6.5 µM; AML12 mouse hepatocytes, oleate lipid droplets; 240,000 tested, 0.4% active;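 active = lipid droplet intensity inhibited by at least 50%, with more than 500 cells counted; inconclusive = wells with under 300 cells, treated as cytotoxic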
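Assay system: AML12 mouse liver cells | Compound: 6.5 µM single-point dosing | Schedule: Overnight exposure | Technique: Fluorescence imaging, 20x objective, two fields per well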
Gli-Sufu antag – Gli-Sufu pathway antagonists, primary screen, luciferase luminescence, Sufu-KO-LIGHT cells, uHTS. Sufu-KO-LIGHT fibroblasts, Gli luciferase reporter luminescence. inhibition, % at 5 µM. 340,000 tested, 0.74% active. AID 588413, 2011;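 active = inhibition above about 55%, limit read from the data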;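 also: 0% = DMSO-treated cells and 100% = wells with medium but no cells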
697 NFkB inh – inhibitors of PMA/ionomycin-induced NF-kB reporter, 697 cells, primary screen, B-cell NF-kB inhibitor project, cell-based, luminescence, uHTS | 697 B-cell NF-kB luciferase reporter, 16 h | inhibition, % at 4 µM | 330,000 tested, 0.33% active; in the data active = inhibition above about 35%
TAG inh – inhibitors of triacylglycerol accumulation, primary screen, cell-based, uHTS, fluorescence, H9c2 | H9c2 cells, Nile Red lipid (TAG) fluorescence; cells loaded with 200 µM oleic acid | inhibition, % at 12.5 µM | 230,000 tested, 0.66% active | AID 651582, 2012;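 active = pattern-corrected inhibition of lipid staining of at least 50% with the nuclear-stain viability signal not falling by more than 50%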;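 also: 0% = DMSO wells and 100% = triacsin C control wells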
Jurkat NFkB conf – PMA/ionomycin-induced NF-kB reporter inhibitors, Jurkat retest, confirmation, T-cell NF-kB inhibitor project, cell-based, luminescence, single concentration; inhibition, % at 4 µM; Jurkat NF-kB luciferase, 16 h; 2,700 tested, 27% active; shares compounds with Jurkat NFkB inh;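 active = inhibition reaching about 45% at 4 µM in either replicate, limit read from the data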;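 also: plate controls were PMA/ionomycin stimulated DMSO wells for no effect and unstimulated DMSO wells for full effect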
Numbers without * were called inactive; ? = inconclusive; . = not tested or not shown. An excerpt weighted towards active compounds, which were near 1.8% of everything screened.

SMILES | hiPSC survival | Jurkat NFkB inh | Lipid droplet | Gli-Sufu antag | 697 NFkB inh | TAG inh | Jurkat NFkB conf
O=C(COc1ccccc1)Nc1ccc(-c2nnc(-c3ccco3)o2)cc1 | -1.4 | -62.3 | . | -18.6 | -83.8 | 12.4 | .
COc1ccc2[nH]c3c(c2c1)CCNC3C1CC=C(C)CC1 (stereo unspecified) | -2.4 | 58.0* | -5.2 | 16.6 | 16.2 | 41.2 | -16.7
O=c1c2ccccc2oc2cc(NCCCN3CCOCC3)ccc12 | -2.5 | -184.0 | . | -31.8 | -218.6 | 6.5 | -53.2
CC(=O)c1ccc(OCCCC(=O)OCC(=O)N2CCN(S(=O)(=O)c3ccc(C)cc3C)CC2)cc1 | 1.2 | . | . | -4.8 | . | -10.3 | .
CCc1ccc(N2C(=O)CC(Cn3nc(C)cc3C)C2=O)cc1 (stereo unspecified) | -0.7 | 1.9 | 1.7 | 6.3 | -1.0 | 12.0 | .
CCc1cccc(OCC(=O)Nc2cc(S(=O)(=O)N3CCOCC3)ccc2N2CCCC2)c1 | 0.0 | -3.5 | -17.7 | 8.8 | -13.1 | -4.7 | .
Cc1cccc(NC(=O)c2nc[nH]c2C(=O)NCc2ccccc2)c1 | 1.1 | 0.3 | . | 33.5 | 7.5 | -26.4 | .
CC(=O)Nc1ccc(S(=O)(=O)N2CCSc3ccccc32)cc1 | -2.6 | 55.6* | . | -19.4 | -79.1 | 33.9 | 49.1*
O=C(CCN1C(=O)C2CCCCC2C1=O)Nc1nc2ccc(F)cc2s1 (stereo unspecified) | 0.1 | -168.1 | . | -47.7 | -243.1 | -6.9 | -47.7
Oc1ccc(Nc2nc3ccccc3nc2Nc2ccc(O)cc2)cc1 | -4.3 | 84.1* | -3.3 | -13.5 | -127.4 | 109.5 | 54.4*
Cc1ccc2nc(-c3ccc(SCC(=O)Nc4ccc5c(c4)OCCO5)nc3)[nH]c2c1 | -1.9 | -152.9 | -3.4 | 4.6 | -8.1 | . | -123.3
COc1ccc(C[C@@H]2CN3C(=NC[C@@H]3Cc3ccc(O)cc3)N2C[C@H](C)NC(=O)CCC2CCCCC2)cc1 | -6.9 | 8.2 | -14.0 | 22.3 | -0.5 | 44.5 | .
CCOC(=O)c1[nH]c2c(c1C)C(=O)CC(c1ccc(F)cc1)C2 (stereo unspecified) | 0.4 | 63.9* | ? | 39.2 | -21.1 | 32.6 | 58.3*
O=C(/C=C/Nc1ccc(F)cc1)c1cccs1 | -4.9 | -126.7 | . | -89.0 | -179.6 | -11.9 | .
Brc1ccc(Nc2nc(-c3cccnc3)cs2)cc1 | -0.5 | -99.0 | 1.2 | -51.6 | -60.7 | 10.7 | .
COc1cc(/C=N\NC(=O)c2ccc(Cn3nc([N+](=O)[O-])c(Cl)c3C)o2)ccc1O | 1.6 | -3.8 | -12.8 | 11.2 | 10.3 | 2.0 | .
COc1ccccc1N1CCN(C(=O)c2oc3ccc(Br)cc3c2C)CC1 | -0.9 | 65.5* | -26.8 | -4.0 | -25.0 | . | 6.3
Cc1c(C(=O)Nc2cnccn2)oc2ccccc12 | 3.2 | -4.4 | -5.9 | -19.8 | 7.7 | . | .
CCOC(=O)CSc1nnc(COc2cccc(C)c2)o1 | 0.2 | 5.6 | -0.2 | 2.9 | 13.5 | . | .
Cc1cc(NC(=O)C2CC(c3cccc(Br)c3)=NO2)no1 (stereo unspecified) | 0.7 | -15.1 | 24.8 | 0.9 | -9.4 | . | .
COc1ccc(/C=N/NC(=O)c2cccnc2)cc1COc1ccc([N+](=O)[O-])c(C)c1 | -0.6 | 57.4* | -0.9 | -19.4 | -22.9 | 30.8 | 20.6
CCOc1cc(C#N)c(NC(=O)c2cccnc2)cc1OCC | 1.1 | 62.4* | . | -1.0 | -32.3 | 45.8 | 51.8*
COc1ccc(/C=C/C(=O)c2cc(Br)ccc2OC(=O)c2ccco2)cc1OC | 2.0 | -2.3 | 1.1 | -9.6 | 10.5 | . | .
COc1ccc2[nH]c3c(c2c1)CCN1C(=O)C(CC(=O)NCCCN(C)C)C[C@H](C(=O)N2CCCCC2)[C@@]31CCc1ccccc1 (stereo partly specified) | -3.4 | . | . | -3.7 | 15.4 | 13.4 | .
COc1ccc(CC(=O)N(C)c2ccccc2)cc1S(=O)(=O)N1CCOCC1 | -0.4 | . | . | . | . | -17.3 | .
SMILES | hiPSC survival | Jurkat NFkB inh | Lipid droplet | Gli-Sufu antag | 697 NFkB inh | TAG inh | Jurkat NFkB conf
CCOC(=O)c1ccc(Nc2nc(N)c3cc(OC)c(OC)cc3n2)cc1 | -0.1 | 74.0* | -18.4 | -3.0 | 30.2 | . | 89.7*
Cc1ccc(S(=O)(=O)N2CCOCC2)cc1NC(=O)CNC1CCCC1 | -0.6 | 3.6 | -10.3 | 6.0 | 14.6 | 4.7 | .
Cc1cc(C)cc(C(=O)Nc2ccc(N3CCCC3)cc2)c1 | -0.1 | -160.0 | 0.5 | -89.7 | -127.6 | 3.5 | 0.7
COc1ccccc1NC(CC(=O)c1ccccc1)C(=O)OCC(=O)c1ccc(F)cc1 (stereo unspecified) | 2.2 | -172.7 | 3.4 | -14.8 | -167.6 | -7.5 | -41.0
Fc1ccccc1-c1nc(-c2ccc(Cl)cc2)no1 | 1.0 | -176.5 | . | -125.4 | -246.6 | 5.0 | -76.5
CCN(CC)S(=O)(=O)c1ccc(N2CCCC2)c(NC(=O)CN2C(=O)NC3(CCCC3)C2=O)c1 | -0.5 | 12.3 | . | -0.2 | -6.6 | -9.2 | .
Cc1ccc(NC(=O)CN(C)C(=O)c2ccc(NS(=O)(=O)c3ccc4[nH]c(=O)[nH]c4c3)cc2)cc1 | 2.6 | 7.9 | . | -0.1 | 3.8 | 8.2 | .
CCOC(=O)CNC(=O)CSc1nnc(NC(=O)c2ccc3c(c2)OCO3)s1 | -0.4 | 16.9 | 2.2 | -21.0 | 20.0 | -17.2 | .
C[C@@H]1CN([C@@H](C)CO)S(=O)(=O)c2ccc(Br)cc2O[C@H]1CN(C)C(=O)C1CCC1 | -1.4 | . | . | . | . | -10.3 | .
CCC(Oc1ccccc1)C(=O)N1CCN(S(=O)(=O)c2ccccc2)CC1 (stereo unspecified) | 0.0 | -17.8 | . | -1.5 | 2.1 | -19.9 | .
O=C(/C=C/Nc1ccc(F)c(F)c1)c1cccs1 | -2.7 | -181.6 | -0.8 | -9.6 | -240.0 | . | 6.2
COc1cc(C2CC(=O)c3cnc(N4CCN(Cc5ccccc5)CC4)nc3C2)cc(OC)c1OC (stereo unspecified) | 0.0 | 58.5* | -10.2 | -9.8 | -73.2 | 27.7 | 16.1
CCOc1ccccc1C1CC(=O)Nc2cc3c(cc21)OCCO3 (stereo unspecified) | -1.0 | 69.9* | . | 46.4 | -4.8 | . | 56.9*
CNc1c(NS(=O)(=O)c2cc(Cl)ccc2OC)c(=O)oc2ccccc12 | 0.2 | -14.8 | 5.6 | -29.3 | -11.1 | . | .
Nc1ccc(C(=O)NN2C(=O)[C@H](Cl)C2c2ccc(Cl)cc2)cc1 (stereo partly specified) | -4.2 | . | . | 10.1 | . | 13.4 | .
Cc1cccc(N2CCN(C(=O)c3ccc(S(=O)(=O)N(C)c4ccccc4)cc3)CC2)c1C | -2.8 | 57.8* | . | -3.5 | -39.2 | 6.5 | 40.3
CCC(C)(C)NC(=S)Nc1ccc(-c2nc3ccc(C)cc3s2)cc1 | -3.1 | -174.9 | 15.2 | -97.3 | -157.1 | 4.8 | -127.6
CCn1c2c(c(=N)c3c1CCC3)CCC2 | -2.5 | 12.7 | -3.1 | -7.7 | 10.1 | . | .

Assay outcomes: PubChem BioAssay, Sanford-Burnham Center for Chemical Genomics
